An excerpt weighted towards active compounds, which were near 2.6% of everything screened.
TCR-CD3 inh: inhibitors of human TCR-CD3 interaction; inhibition, % at 9.4 µM; TAMRA-labeled TCR probe fluorescence, biochemical; 0.37% of 360,000 active;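 further: recombinant mutant TCR 2C K166C tagged with TAMRA read by polarization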
PRMT1 FP inh: inhibitors of human PRMT1; Q99873; AID 652257; 1.3% of 370,000 active; recombinant PRMT1, activity-based probe fluorescence polarization; inhibition, % at 2.79 µM;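 active means inhibition above about 21% made by adding two undisclosed values, limit read from the data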
SIAE primary: inhibitors of human sialic acid acetylesterase SIAE. 0.69% of 370,000 active. inhibition, % at 9.66 µM. AID 1053197. SIAE FP-Rh probe binding, fluorescence polarization;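 active means inhibition above a cutoff: mean of compounds within the control limits plus 3 SD of those, cut at about 17% in these data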
mABHD4 FP: inhibits mouse alpha/beta hydrolase domain 4 | 0.54% of 370,000 active | AID 720543 | inhibition, % at 8.92 µM | Q8VD66 | purified mABHD4, FP-Rh probe fluorescence polarization;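 active means inhibition exceeding the mean over every tested compound plus 3 SD, cut at about 30% in these data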
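System: mouse ABHD4 enzyme, wild type / Medium: HEPES pH 7.0, NaCl, Pluronic buffer / Reagent: FP-Rh activity-based fluorescent probe / Control set: S159A mutant high control, sample median low control / Detection: fluorescence polarization with parallel and perpendicular emission, 525/598 nm / Schedule: 45 min + 60 min at 25 °C / Compound dosing: 8.92 µM, single dose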
HTRA1 inhibitor: blocks human HTRA1 serine peptidase; AID 504803; inhibition, % at 5.96 µM; 0.5% of 340,000 active; Q92743; recombinant HTRA1, FP-rhodamine activity-based probe, fluorescence polarization; in the data active means inhibition above about 36%
Target sequence (Q92743 whole entry, looked up): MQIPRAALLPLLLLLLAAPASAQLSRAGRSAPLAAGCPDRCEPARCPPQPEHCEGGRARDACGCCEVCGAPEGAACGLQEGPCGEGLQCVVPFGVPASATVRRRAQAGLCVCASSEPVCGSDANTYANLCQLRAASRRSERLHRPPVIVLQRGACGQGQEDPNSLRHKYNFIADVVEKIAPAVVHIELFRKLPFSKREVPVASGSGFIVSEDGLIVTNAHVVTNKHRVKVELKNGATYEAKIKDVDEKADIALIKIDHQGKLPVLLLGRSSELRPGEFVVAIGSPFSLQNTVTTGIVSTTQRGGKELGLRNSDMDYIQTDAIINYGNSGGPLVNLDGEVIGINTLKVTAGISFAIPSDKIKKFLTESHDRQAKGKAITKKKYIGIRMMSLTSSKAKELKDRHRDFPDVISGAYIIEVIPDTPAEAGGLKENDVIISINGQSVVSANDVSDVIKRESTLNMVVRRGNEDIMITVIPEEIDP
BSA probe FL: interferes with TAMRA-BSA probe, flagging TCR-CD3 hits. shares compounds with TCR-CD3 inh. 10% of 1,200 active. TAMRA-labeled BSA probe fluorescence counterscreen. inhibition, % at 9.4 µM; in the data active means inhibition above about 23%
TCR-CD3 inh conf: TCR-CD3 interaction inhibition, confirmation; shares compounds with TCR-CD3 inh; TAMRA-labeled TCR probe fluorescence binding assay; inhibition, % at 9.4 µM; 48% of 1,200 active
Large screens that a line does not name were inactive (follow-up assays come after a bar, where shown). Unless noted, no stated cut-off is given here; in the data, active means inhibition above about 19%; inactive means the rest.

O=C1NC(Cc2ccccc2)C(=O)N1Cc1ccccc1 (stereo not given)	none
C#CCNC(=O)C[C@H]1C[C@@]2(C(=O)OC)C(=C[C@H](COCc3ccccc3)O[C@@H]2C)N(CCc2ccc(OC)c(OC)c2)C1=O	none (no result: TCR-CD3 inh, HTRA1 inhibitor)
Cc1cc(C)cc(N(CC(=O)Nc2ccc(-c3nc4ccc(C)cc4s3)cc2)S(C)(=O)=O)c1	TCR-CD3 inh 49 | BSA probe FL inactive | TCR-CD3 inh conf 32
C[C@@H]1CN([C@H](C)CO)C(=O)CCCn2cc(nn2)CO[C@H]1CN(C)S(=O)(=O)c1cn(C)cn1	none (no result: HTRA1 inhibitor)
CCOc1ccc(OCC)c(NC(=O)C2C3C=CC(O3)C2C(=O)O)c1 (stereo not given)	none
COC(=O)CSc1nnc(-c2cc(-c3ccccc3)n[nH]2)n1N	none (no result: TCR-CD3 inh, HTRA1 inhibitor)
Cc1ccc(C(C)C)c(OCc2ccc(C(=O)N/N=C/c3ccc(O)cc3O)cc2)c1	TCR-CD3 inh 26 | BSA probe FL inactive | TCR-CD3 inh conf 22
CCOC(=O)CC[C@@]1(C(=O)OCC)C[C@@H](CC(=O)NCc2cccs2)C(=O)N2CCCC=C21	none (no result: TCR-CD3 inh, HTRA1 inhibitor)
CCN(CC)c1ccc(NC(=O)Nc2ccc(C(C)=O)cc2)cc1	none
COc1ccc(/C=C2\SC(=S)N(CCCC(=O)NNC(=O)c3ccccc3O)C2=O)cc1	TCR-CD3 inh 31 | BSA probe FL inactive | TCR-CD3 inh conf 22
CCNC(=S)NNC(=O)CSc1nnc(-c2ccccc2)n1-c1ccc(Cl)cc1	none (no result: TCR-CD3 inh, HTRA1 inhibitor)
COc1ccc(CSc2nnc(SCc3ccccc3)s2)cc1	none (no result: TCR-CD3 inh, HTRA1 inhibitor)
C=CCN1[C@H](Cc2ccccc2)COc2cccc(N3CCCC3)c2S1(=O)=O	none (no result: TCR-CD3 inh, HTRA1 inhibitor)
COC(=O)[C@]12C[C@H](CC(=O)N3CCOCC3)C(=O)N(CCc3ccc(OC)c(OC)c3)C1=C[C@H](COCc1ccccc1)O[C@@H]2C	none (no result: TCR-CD3 inh, HTRA1 inhibitor)
O=C(CSc1nc2cc(Cl)ccc2c(=O)n1Cc1ccco1)Nc1ccc(S(=O)(=O)N2CCOCC2)cc1	TCR-CD3 inh 20 | BSA probe FL inactive | TCR-CD3 inh conf 26
COc1ccc(OC)c(S(=O)(=O)N2CCC(C(=O)NCc3cccs3)CC2)c1	none (no result: TCR-CD3 inh, HTRA1 inhibitor)
CCOC(=O)c1ccc(NC(=O)Nc2ccc(OC)c(OC)c2)cc1	none
CCOC(=O)c1c(C)[nH]c(C(=O)C(C)OC(=O)c2ccc(NC(=O)CC#N)cc2)c1C (stereo not given)	TCR-CD3 inh 52 | BSA probe FL inactive | TCR-CD3 inh conf inactive
CN1C(=O)c2cc(NC(=O)C3CCCCC3)ccc2OC[C@H]2O[C@@H](CC(=O)NC3CCCC3)CC[C@H]21	none (no result: TCR-CD3 inh, HTRA1 inhibitor)
COC(=O)Nc1ccc(S(=O)(=O)NNC(=O)c2c(O)c3ccccc3n(C)c2=O)cc1	TCR-CD3 inh 56 | BSA probe FL inactive | TCR-CD3 inh conf 25
CCN1CCN(Cc2ccc(NC(=O)c3ccc(C)c(NC(=O)c4cc(-c5ccc(Br)cc5)n[nH]4)c3)cc2C(F)(F)F)CC1	TCR-CD3 inh 26 | BSA probe FL inactive | TCR-CD3 inh conf inactive
CC1=C(C)CC(C(=O)NC2CCCC2)C(C(=O)O)C1 (stereo not given)	none
CN1CCN(c2ccc3c(c2)Oc2ccccc2CN(Cc2cn(Cc4ccc(C(F)(F)F)cc4)nn2)S3(=O)=O)CC1	none (no result: TCR-CD3 inh, HTRA1 inhibitor)
O=C(NN1C(=O)/C(=C/c2cccc(O)c2)SC1=S)c1ccccc1O	TCR-CD3 inh 28 | BSA probe FL inactive | TCR-CD3 inh conf inactive
COC(=O)[C@]12C[C@H](CC(=O)NCCC(C)C)C(=O)N(CCc3ccc(OC)c(OC)c3)C1=C[C@H](COCc1ccccc1)O[C@@H]2C	none (no result: TCR-CD3 inh, HTRA1 inhibitor)
C=CS(=O)(=O)N(Cc1ccc(C)cc1)[C@@H](CO)C(=O)OC	none (no result: TCR-CD3 inh, HTRA1 inhibitor)
Cc1cc2cc(CNC(=O)c3ccc(S(=O)(=O)N(C)C)cc3)ccc2n1C	TCR-CD3 inh 25 | BSA probe FL inactive | TCR-CD3 inh conf inactive
CC(C)C(=O)Nc1ccc(C(=O)N/N=C/c2cc(Br)cc(Br)c2O)cc1	none
CC(=O)c1nc(N2C(=O)CC(Cc3ccc(C)cc3)C2=O)sc1C (stereo not given)	TCR-CD3 inh 56 | BSA probe FL inactive | TCR-CD3 inh conf inactive
COc1ccc(C2=NOC(C)(c3nnc(-c4ccc(Cl)cc4)o3)C2)cc1 (stereo not given)	TCR-CD3 inh 34 | BSA probe FL inactive | TCR-CD3 inh conf inactive
C[N+]1=C(N)N[C@@]2(C=C3CCCCC3n3c(=O)n(-c4ccccc4)c(=O)n32)C1 (stereo not given in full)	none (no result: TCR-CD3 inh, HTRA1 inhibitor)
COC(=O)[C@]1(C#N)CC(=O)N(c2ccccc2)[C@@H]1c1ccccc1	none (no result: TCR-CD3 inh, HTRA1 inhibitor)
CC(=O)c1cc(-c2ccc(-c3ccccc3)c(F)c2)c(=O)n2c1CCC2	none (no result: TCR-CD3 inh, HTRA1 inhibitor)
c1ccc2c(c1)-c1nc3ccccc3cc1C2N1CCOCC1 (stereo not given)	none
Cc1cccc(CCNC(=O)c2ccc(Sc3ccccc3Cl)c([N+](=O)[O-])c2)c1	none (no result: TCR-CD3 inh, HTRA1 inhibitor)
CC(OC(=O)c1ccc(NC(=O)CC#N)cc1)C(=O)NC(=O)NC1CCCCC1 (stereo not given)	TCR-CD3 inh 20 | BSA probe FL inactive | TCR-CD3 inh conf inactive
O=C(NNC(=O)c1cc(-c2ccncc2)nc2ccccc12)c1ccccc1O	TCR-CD3 inh 28 | BSA probe FL inactive | TCR-CD3 inh conf 21
CCCCN(C(=O)c1cccc(-n2cccc2)c1)c1c(N)n(CCCC)c(=O)[nH]c1=O	TCR-CD3 inh 39 | BSA probe FL inactive | TCR-CD3 inh conf inactive
O=c1c2ccccc2c(C=Nc2ccccc2O)c(O)n1-c1nccs1	TCR-CD3 inh 61 | BSA probe FL inactive | TCR-CD3 inh conf 50
CC(=O)C1=C(C)N(Cc2ccc(Cl)cc2)C(=S)NC1c1cccc(Br)c1 (stereo not given)	none (no result: HTRA1 inhibitor)
Cc1ccc(C)c(NC(=O)Cn2nnc(-c3ccncc3)n2)c1	none (no result: TCR-CD3 inh, HTRA1 inhibitor)
O=C(OCCN1CCN(C2CN(Cc3cn(Cc4cccc(F)c4)nn3)S(=O)(=O)C2)CC1)c1cc2ccccc2o1 (stereo not given)	none (no result: TCR-CD3 inh, HTRA1 inhibitor)
COc1c(-c2ccc(O)cc2)oc2cc(O)cc(O)c2c1=O	TCR-CD3 inh 32 | BSA probe FL inactive | TCR-CD3 inh conf inactive
O=C1c2cccc3cccc(c23)C(=O)N1c1ccc(O)cc1	none
COC(=O)c1ccc(-c2ccc3c(c2)[C@]2(CCC[C@@H](O)[C@@H]2NC(=O)CCc2ccccc2)C(=O)N3Cc2ccccc2)cc1	none (no result: TCR-CD3 inh, HTRA1 inhibitor)
CCN1CCN(C(=O)C2CCN(S(=O)(=O)c3ccc(Br)cc3)CC2)CC1	TCR-CD3 inh 19 | BSA probe FL inactive | TCR-CD3 inh conf inactive
O=C(CSc1nnc(-c2cccnc2)n1-c1ccccc1)c1ccccc1Cl	none (no result: TCR-CD3 inh, HTRA1 inhibitor)
